The text below walks through data of the EternaBench riboswitch data.

For this data set, the system named is MS2 coat protein. Nature of the data set: apparent Kd, MS2 coat protein; higher = weaker binding; RNA-MaP array; FMN 200 µM where present. In outline: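 In 100 mM Tris-HCl pH 7.5, 80 mM KCl, 4 mM MgCl2, BSA, DTT, yeast tRNA and Tween-20, SNAP-549-labelled MS2 coat protein was titrated from 0.7 or 1.5 nM, doubling to 3 µM, over designs transcribed by stalled E. coli RNA polymerase on Illumina sequencing-chip clusters. This was done first without ligand, then with ligand held constant. After green signal was normalised to red-channel RNA signal and control-cluster median Fmax, the apparent Kd was taken as the median of filtered per-cluster binding-curve fits.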

The mark [1] stands for this setting: designed as: OFF switch for flavin mononucleotide, no ligand.
The mark [2] stands for this setting: ligand present: flavin mononucleotide, designed as: OFF switch for flavin mononucleotide.
[3] abbreviates: designed as: ON switch for flavin mononucleotide, no ligand.
The mark [4] stands for this setting: ligand present: flavin mononucleotide, designed as: ON switch for flavin mononucleotide.

In the case of “CUUAUGUGAGGAUAUCAGUAGUGAUACGAUAGUAUUACUGCUGAGAAGGCACAUGAGGAUCACCCAUGUUCCUC”, the “apparent Kd” value was 117 nM under setting [1] and 422 nM under setting [2].

In the case of “UGGUACUAGGGAGGAUAUCGGAAGAUACAUGAGGAUCACCCAUGUUUAAGAAUGCCGAGAGGCAACUAGAAGGCCCUAGUACCU”, the “apparent Kd” value reads like this: under setting [3], 6.64 nM; under setting [4], 6.13 nM.

For the sequence “AUGUAGGUAGGAUAUGCAUAGAUAUACAUUCAUGUGGAUUUACAUGAGGAUCACCCAUGUAGAAGGACCUAAAA”, the “apparent Kd” value reads like this: under setting [1], 34.1 nM; under setting [2], 107 nM.

In the case of “GUCAGCUCGUGAGGAUAUACAUCACUGCUUCGGCAGUGUAUUAAGUUCACAUGAGGAUCACCCAUGUAGAAGGCACGAGCUGAU”, the “apparent Kd” value under setting [1] is 15.2 nM and the “apparent Kd” value under setting [2] was 20.3 nM.

For the sequence “ACCAAUGCAGGAUAUACAUGAGGAUCACCCAUGUAUAACCUACAUAGAUGAUCAUCAUGUAGAAGGGCAAUGGA”, the “apparent Kd” value under setting [1] was determined as 13.1 nM and the “apparent Kd” value under setting [2] was determined as 12.1 nM.

Regarding “AUAUUGUGAGGAUAUGAACUUUGUAUCGAAAGAUACUAAGUUCAGAAGGCACAUGAGGAUCACCCAUGUUUCUC”, the “apparent Kd” value is, setting by setting: under setting [1], 82.2 nM; under setting [2], 1130 nM.

Take “AGUAAGAUGCAGAAGGUGUUAGCUAGAGCUACGACAUGAGGAUCACCCAUGUAAAACCGCCCGUACAAGGAUAUGCAUCUUACA”: the “apparent Kd” value is, setting by setting: under setting [3], 6.12 nM; under setting [4], 5.54 nM.

Regarding “AGCUGUGGCCGAGGAUAUCUAUCCAAUAUAACCGAAAUAUAAUCGGACAUGAGGAUCACCCAUGUAGAGAAGGCGGUCUCAGCA”, the “apparent Kd” value turned out to be 19.8 nM under setting [1] and 25.5 nM under setting [2].

Consider “AUCUUGUAAGGAUAUCUUACAAGUGACUUCGGUCACAGUUAAGAGAAGGUACAUGAGGAUCACCCAUGUAUAAC”, for which the “apparent Kd” value under setting [1] came out at 26.4 nM and the “apparent Kd” value under setting [2] worked out at 23 nM.

“UUGGACGUCGUAGGAUAUGUAGGAUAUUCCUACAUGAGGAUCACCCAUGUUGACAUGGAAGAGGGACAGAAGGACGAUGUCCAU”: the “apparent Kd” value is 606 nM under setting [3] and 30.5 nM under setting [4].

As to “GGUUGUCAUAGUCAUCCUUUCCGUACAUGAGGAUCACCCAUGUAGGAUAUGCUGCUCUCGGUGUGGCAGAAGGGCGUGUGUCUU”, the “apparent Kd” value is 17.8 nM under setting [1] and 18.9 nM under setting [2].

Consider “GGAUGACAAAGUCAUCCUAAACGAACAUGAGGAUCACCCAUGUAGGAUAUGCUACUCAAAGAGUAGCAGAAGGACAUGUGCCUU”, for which the “apparent Kd” value under setting [1] came to 37.3 nM and the “apparent Kd” value under setting [2] turned out to be 260 nM.

As for “AGCUAGUCAGGAUAUACGAAAAUGUCAGAGGCUGUGAAGGGACAUGAGGAUCACCCAUGUAGAAGGGACUAGCA”, the “apparent Kd” value under setting [1] turned out to be 96.8 nM and the “apparent Kd” value under setting [2] came to 136 nM.

On to “UGUUGUAUUACAGGAUAUCUAGUAUUUUUUUUUAGAGAAGGGUAUUCACAUGAGGAUCACCCAUGUAUAUACGAGGAAGUUGUG”, for which the “apparent Kd” value worked out at 67.1 nM under setting [3] and 71.1 nM under setting [4].

In the case of “GGAUCGUAUGUCAGGAUAUACCACUGGAUACAGUGGUAGAAGGGACAUGAGGAUCACCCAUGUCUUAUCGAUCC”, the “apparent Kd” value is 13.2 nM under setting [1] and 18.3 nM under setting [2].

With “GCGUAAUAGGUGUAGCUAGUCGUACAAGAAGGGUGGUGAACAUGAGGAUCACCCAUGUGGUCAAUACAGGAUAUUGUUAUACGC”, the “apparent Kd” value is, setting by setting: under setting [3], 832 nM; under setting [4], 112 nM.

In the case of “GAACAUGAGGAUCACCCAUGUUCUCCAGAAGGCCGUACAUUUAAAAGUGGAUGGAUUAGUGUUGCGGAGGAUAUGGAGGUGCAA”, the “apparent Kd” value was 72 nM under setting [3] and 17.8 nM under setting [4].

As to “CGAUUACGAGGAUAUUAUGGCCUCGACAUGAGGAUCACCCAUGUACAAACAUGAAUACCUUGAGAAGGCGUAGAGC”, the “apparent Kd” value was determined as 67.7 nM under setting [1] and 67.3 nM under setting [2].

As to “CCCACGUCAGGAUAUCCAAAGGUCCGAAAUAACGGUACUUUGGAGAAGGGACAUGAGGAUCACCCAUGUCCUCG”, the “apparent Kd” value worked out at 18.9 nM under setting [1] and 28.8 nM under setting [2].

Turning to “GAGUGACAUGAGGAUCACCCAUGUGAGGAUAUCGGACGGACCAAAUUAACAAUAAUUGCGAGAAGGCACAUCGG”, the “apparent Kd” value reads like this: under setting [1], 60.2 nM; under setting [2], 92.3 nM.

Usually apparent Kd stands for a dissociation constant that holds for the conditions of the assay.
